High-throughput results as filed in PubChem BioAssay.
MrgX1 PAM = positive allosteric modulators of MrgX1, primary screen, HEK293 cells, Fluo-4 calcium flux; FDSS; stronger effect = higher value; 0.63% of 310,000 active; Mas-related G-protein coupled receptor member X1 (Homo sapiens), Q96LB2; B-score at 10 µM;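 active means plate-corrected calcium response at least 3 library SD above typical, normal starting fluorescence, not activating the receptor alone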;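 further: compound read alongside a low EC10 to EC30 dose of BAM8-22 agonist; peak minus trough fluorescence over baseline measured at the second addition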
Target sequence (Q96LB2 whole entry, looked up): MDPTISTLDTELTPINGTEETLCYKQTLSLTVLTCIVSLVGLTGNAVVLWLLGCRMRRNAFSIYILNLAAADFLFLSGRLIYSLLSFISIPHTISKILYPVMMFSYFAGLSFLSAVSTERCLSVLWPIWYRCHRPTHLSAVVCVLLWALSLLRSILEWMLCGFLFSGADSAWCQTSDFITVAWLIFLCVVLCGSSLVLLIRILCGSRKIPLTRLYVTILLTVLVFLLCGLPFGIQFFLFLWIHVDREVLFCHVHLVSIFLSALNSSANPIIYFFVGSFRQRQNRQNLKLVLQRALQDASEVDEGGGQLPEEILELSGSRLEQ
MrgX1 antagonist = antagonists of human MrgX1 receptor, primary screen, HEK293 cells, Fluo-4 calcium flux | 1.3% of 310,000 active | BAM8-22 antagonism; stronger effect = lower value | B-score at 10 µM | Mas-related G-protein coupled receptor member X1 (Homo sapiens), Q96LB2;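 active means calcium-response B-score plate-corrected more than 3 library SD below zero, starting fluorescence within 5 deviations, no agonist response on first addition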;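 further: peak minus trough fluorescence over baseline after final BAM8-22 challenge near maximal dose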
Lipid droplet = inhibitors of hepatocyte lipid droplet formation, primary screen, imaging, high-throughput imaging, BODIPY stain | AML12 mouse hepatocytes, oleate lipid droplets | inhibition, % at 6.5 µM | 0.4% of 240,000 active | AID 1656, 2009;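 active means lipid droplet intensity inhibited by at least 50%, with more than 500 cells counted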
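Assay system: AML12 hepatocytes (mouse); Probe or stimulus: oleic acid at 100 µM to induce lipid droplet formation; Dosing: compound at 6.5 µM only; Schedule: compound with oleate, overnight; Detection: fluorescence imaging, 20x objective, two fields per well; Measure: % inhibition of lipid droplet signal.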
RGS4 act = RGS4 potentiators or activators, primary screen, cell-based, HEK293 M3R inducible RGS4, calcium flux; carbachol calcium flux Fluo4; stronger effect = lower value; B-score at 10 µM; 0.92% of 310,000 active;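 active means B-score of the integrated calcium signal more than 4 SD below the library mean, with starting fluorescence not abnormally high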;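 further: negative B-score means reduced calcium response which marks RGS4 activation or potentiation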
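Test system: HEK293 cells with stable M3R and inducible RGS4; also added: carbachol at ECmax as muscarinic agonist stimulus; schedule: dye loading 30 min 37 °C, buffer rest 30 min RT; technique: kinetic calcium fluorescence imaging with Fluo4-AM dye, 2 µM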
RGS4 block = RGS4 inhibitors, primary screen, cell-based, HEK293 M3R inducible RGS4, calcium flux; 0.45% of 310,000 active; Regulator of G-protein signaling 4 (Homo sapiens), P49798; Fluo-4 calcium flux; stronger effect = higher value; triggered by carbachol at its EC20; B-score at 10 µM;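 active means B-score, a plate-corrected calcium signal, over three deviations above library mean, with baseline fluorescence within five deviations of library mean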;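 further: RGS4 expression induced by doxycycline in cells with stable M3 receptor; B-score is computed from the integrated fluorescence ratio over baseline after carbachol; higher B-score means a larger calcium signal and so more RGS4 inhibition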
Target sequence (P49798 whole entry, looked up): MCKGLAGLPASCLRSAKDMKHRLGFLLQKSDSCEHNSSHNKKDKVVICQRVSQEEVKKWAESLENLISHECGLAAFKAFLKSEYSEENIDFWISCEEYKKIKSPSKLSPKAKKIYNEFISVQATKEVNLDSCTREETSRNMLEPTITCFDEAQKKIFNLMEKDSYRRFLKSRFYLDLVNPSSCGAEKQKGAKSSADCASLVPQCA
MrgX1 agonist = agonists of human MrgX1 receptor, primary screen, HEK293 cells, Fluo-4 calcium flux | Mas-related G-protein coupled receptor member X1 (Homo sapiens), Q96LB2 | Fluo-4 calcium fluorescence, agonist mode; stronger effect = higher value | B-score at 10 µM | 0.44% of 310,000 active;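 active means calcium response B-score plate-corrected fluorescence ratio at least 3 library SD, with starting fluorescence B-score inside 5 SD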
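System – MrgX1-expressing HEK293 cells · Incubation – cells plated overnight, dye loaded 0.5 h 37 °C, 0.5 h room temperature · Technique – kinetic Fluo-4 NW fluorescence of intracellular calcium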
RGS4 block valid = enhanced carbachol calcium response, M3R/RGS4 cells, RGS4 inhibitor project, cell-based, validation screen, HEK293 M3R/RGS4, calcium flux; shares compounds with RGS4 block; carbachol calcium Fluo-4 fluorescence; carbachol added at its EC20; 0 = buffer wells, 100 = carbachol control; calcium response, % at 10 µM; 65% of 1,700 active; AID 492999, 2010;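 active means duplicate-averaged calcium response above the buffer-only control mean plus 5 SD of those controls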;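 further: integrated fluorescence ratio F max minus min over baseline F0; higher response in RGS4-induced cells means RGS4 inhibition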
RGS4 uninduced = carbachol calcium response in non-induced M3R cells, confirmation, counter-screen for RGS4 inhibitor project, cell-based, HEK293 M3R; carbachol calcium Fluo-4; submaximal (EC20) carbachol stimulus; buffer wells 0%, carbachol control wells 100%; shares compounds with RGS4 block; AID 493000, 2010; 20% of 1,900 active; activity (percent), % at 10 µM; call rule not given here;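 further: RGS4 induction absent so cells express M3R without RGS4; higher means more calcium signal and flags a non-specific hit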
M3R basal Ca ctr = second RGS4 inhibitor counter-screen in uninduced cells lacking carbachol. shares compounds with RGS4 block. HEK293 M3R/RGS4 non-induced, Fluo-4 calcium, no carbachol; normalised: buffer wells 0%, carbachol wells 100%. calcium response (agonist-mode artifact), % at 10 µM. 22% of 1,900 active. AID 493001;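 active means duplicate-averaged calcium rise in uninduced cells above buffer wells' mean plus 5 SD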
Starred values were filed as active, the others as inactive; i = inactive; nt = not tested or not shown. Most compounds without a hit are left out; they make up all but 3.8% or so of the library.

SMILES	MrgX1 PAM	MrgX1 antagonist	Lipid droplet	RGS4 act	RGS4 block	MrgX1 agonist	RGS4 block valid	RGS4 uninduced	M3R basal Ca ctr
CN(C)c1ccc(N2C(=NC(=O)COc3ccccc3)SC3CS(=O)(=O)CC32)cc1 (stereo not drawn)	i	i	-33	i	i	i	nt	nt	nt
COC(=O)[C@@](C)(O)C1(C(=O)SC(C)(C)C)CC1	i	i	nt	i	i	i	nt	nt	nt
N#C/C(=C\c1ccc(Cl)c([N+](=O)[O-])c1)c1ccccn1	i	i	-11	i	9*	i	16%*	i	i
Cc1cc(C)c2oc(=O)cc(CN3CCCCC3)c2c1	i	i	-5	i	i	i	nt	nt	nt
CC(C)(C)c1ccc(OCCC(=O)Nc2cccc(S(=O)(=O)N3CCCCC3)c2)cc1	i	i	-34	i	i	i	nt	nt	nt
O=C(CC(Nc1ccc(F)cc1)C(=O)OCC(=O)c1cccs1)c1ccccc1 (stereo not drawn)	i	i	32	i	6.2*	i	i	i	i
COc1ccccc1Nc1nc(N)nc(CN2CCN(c3ccccc3)CC2)n1	i	i	10	i	i	i	nt	nt	nt
COc1ccc(OC)c(NC(=O)C2CCC(CNc3c(N4CCOCC4)c(=O)c3=O)CC2)c1 (stereo not drawn)	i	i	10	i	i	i	nt	nt	nt
Cc1cccc(-n2c(O)c(C=NC3CCS(=O)(=O)C3)c3ccccc3c2=O)c1C (stereo not drawn)	i	i	-5	i	i	i	nt	nt	nt
Cc1cc(Nc2ccccc2)n2nc(C)c(-c3ccccc3)c2n1	i	i	-4	i	i	i	i	i	i
N#C/C(=C\c1ccc(OC(F)F)cc1)C(=O)N1CCCCC1	i	i	2	i	5.8*	i	16%*	i	i
O=C(CNCC1CCCCC1)Nc1ccc(N2CCCCC2)cc1	i	i	13	i	i	i	nt	nt	nt
OCC(CO)(CO)N=Cc1cc(Br)ccc1O	i	i	nt	i	5.8*	i	i	i	i
CCCOc1ccc2c(c1)C(=NN=C(N)N)c1cc(OCCC)ccc1-2	i	i	nt	i	4.7*	i	8.0%*	i	i
Cc1c(/C=N/NC(=O)CNc2ccccc2)c2ccccn2c1C(=O)c1ccncc1	i	i	12	i	i	i	i	i	i
CCN(CC(=O)Nc1ccc(OC)c(Cl)c1)CC(=O)NC(C)C	i	i	-6	i	i	i	nt	nt	nt
Cc1cccc(C(=O)C2CCN(S(=O)(=O)c3cccc(C(=O)O)c3)CC2)c1	nt	nt	-3	i	i	nt	nt	nt	nt
OC(CNCCCCNCC(O)C(F)(F)F)C(F)(F)F (stereo not drawn)	i	i	-9	i	i	i	nt	nt	nt
